# High-throughput results from PubChem BioAssay.
# XBP1 UPR activ: activators of adaptive XBP1 UPR arm, primary screen, cell-based, CHO-XBP1 luciferase reporter, luminescence, uHTS | IRE1-XBP1 UPR activation; percent of tunicamycin response, DMSO as zero | activation, % at 20 µM | hit rate 0.33% among 330,000 | AID 463104, 2010;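 active = versus positive control, 20 µM dose yields 30% or more activation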
#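 Assay system: IRE1-XBP1 luciferase reporter CHO line. Input: 1000 cells/well. Buffer or medium: F12 with 10% serum. Doses: 20 µM, 1% DMSO. Times: overnight seeding at 37 °C, 6 h compound treatment at 37 °C. Technique: Steady-Glo luciferase glow luminescence, 10 min after reagent addition.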
# Jurkat NFkB inh: inhibitors of induced NF-kB luciferase reporter, primary screen, TCR NF-kB activation inhibitor project, cell-based, luminescence, uHTS | inhibition, % at 4 µM | Jurkat, PMA/ionomycin-induced NF-kB luciferase reporter | hit rate 0.53% among 330,000; in the data active = inhibition above about 50%
# 697 NFkB inh: inhibitors of PMA/ionomycin-induced NF-kB reporter, 697 cells, primary screen, B-cell NF-kB inhibitor project, cell-based, luminescence, uHTS | 697 B-cell NF-kB luciferase reporter, 16 h | inhibition, % at 4 µM | hit rate 0.33% among 330,000 | AID 435022, 2010; in the data active = inhibition above about 35%
# CRFBP-R2 block: antagonists of CRF-BP/CRF-R2 complex, primary screen, cell-based, HEK293, calcium dye fluorescence, uHTS. CRF-induced calcium fluorescence. hit rate 0.59% among 350,000. inhibition, % at 11.8 µM;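 active = inhibition of the ligand-induced calcium signal above about 50% at the single tested concentration, limit read from the data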
# UPR CHOP act: activators of apoptotic CHOP UPR arm, primary screen, cell-based, CHO-CHOP luciferase reporter, luminescence, uHTS. hit rate 0.34% among 330,000. AID 449763, 2010. activation, % at 10 µM. UPR activation; percent of tunicamycin response over DMSO baseline;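 active = at 10 µM dose, activation of 40% or more, normalized to positive control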
#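 measured by = luciferase luminescence | assay system = CHO-CHOP cells, stable luciferase reporter of PERK-eIF2a-CHOP signalling | amount = 500 reporter cells seeded per well | timing = 6 h compound exposure at 37 °C after overnight seeding | controls = positive tunicamycin 10 µg/mL, negative DMSO alone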
# 697 NFkB conf: PMA/ionomycin-induced NF-kB reporter inhibitors, 697 retest, confirmation, B-cell NF-kB inhibitor project, cell-based, luminescence, single concentration | inhibition, % at 4 µM | 697 B-cell NF-kB luciferase, 16 h | shares compounds with 697 NFkB inh | AID 449746, 2010 | hit rate 35% among 2,000; in the data active = inhibition mostly above about 28%, no sharp cut-off; inactive = mostly below about 22%
# Hits are given with their value; – = inactive; · = not tested or not shown. Shown are actives, neighbours in structure and some others; about 1.8% of the full set was active somewhere.
SMILES,XBP1 UPR activ,Jurkat NFkB inh,697 NFkB inh,CRFBP-R2 block,UPR CHOP act,697 NFkB conf
COc1ccc(N/C(N)=N/c2nc(CSc3nnc(C)s3)cc(=O)[nH]2)cc1,–,–,–,–,–,·
O=C(C[C@H]1C/C=C\CC[C@@H](Cc2ccc(F)cc2)C(=O)O[C@H](c2ccccc2)CNC1=O)N[C@H](CO)Cc1ccccc1,–,–,–,–,–,·
CC(C)c1ccccc1NS(=O)(=O)c1cccs1,–,–,–,–,–,·
Cc1cccn2c(=O)c3cc(C(=O)NC4CCCCC4)c(=N)n(CCN4CCOCC4)c3nc12,–,–,53,–,–,39
CC1=CC(C)(C)N2C(=O)C3(C(C#N)=C(N)OC4=C3C(=O)CCC4)c3c(C)c(C)cc1c32 (centres undefined),–,–,–,–,–,·
CCOc1cc(/C=C2\C(=N)N3N=CSC3=NC2=O)ccc1OS(=O)(=O)c1ccccc1,–,–,44,–,–,–
Cc1c(C(=O)O)[nH]c2c1C(=O)CC(c1ccccc1)C2 (centres undefined),–,–,–,–,–,·
COc1ccccc1C(=O)Nc1ccc2c(c1)OCCO2,–,–,–,–,–,·
CCc1cccc(C)c1NC(=O)COC(=O)Cc1ccccc1,·,·,·,–,·,·
O=C(O)CCc1nn2c3ccccc3n(Cc3ccccc3F)c2nc1=O,–,–,41,–,–,–
Clc1ccc(C2=Nn3c(nnc3-c3n[nH]c4c3CCC4)SC2)cc1,–,–,–,–,–,·
O=C(NCCCN1CCOCC1)c1cc(-c2ccc(Br)cc2)on1,–,–,63,–,–,38
CCOC(=O)c1c(C)[nH]c(C)c1C(=O)COC(=O)/C=C/c1ccc(OC(F)F)cc1,–,–,–,–,–,·
CCCc1ccc(-c2cc(C(=O)N3CCN(c4ccccn4)CC3)c3ccccc3n2)cc1,–,–,–,–,–,–
O=C(CCCN1C(=O)/C(=C/c2ccccc2Cl)SC1=S)NNC(=O)c1ccccc1Cl,–,–,69,–,–,65
CCn1c(=O)c2cc(C(=O)NCc3cccs3)sc2c2ccccc21,–,–,39,–,–,36
Cc1cc(NC(=O)CCCN2C(=O)/C(=C/c3ccccc3Cl)SC2=S)no1,–,–,60,–,–,68
Cn1nc(CC(=O)NC2CCCCCCCCCCC2)c2ccccc2c1=O,–,–,–,–,–,·
O=C(CCCN1C(=O)/C(=C/c2ccccc2Cl)SC1=S)NNC(=O)c1ccncc1,–,–,48,–,–,56
CCN(CC)S(=O)(=O)c1ccc(Oc2ccccc2OC)cc1,–,–,–,–,–,·
COc1ccc(-c2cc(C(=O)O)c3ccccc3n2)c(OC)c1,–,–,–,–,–,·
O=C1C=C(c2ccc(F)cc2OCc2ccccc2)C[C@@H](c2ccc(Cl)cc2)C1,–,–,–,–,–,·
O=C(Cc1ccc(Cl)cc1)NCC(=O)N1CCC2(CC1)NCCc1[nH]cnc12,·,·,·,–,·,·
O=C1CCCCN1CCC(=O)N1CCCC(N2CCN(c3ccccc3)CC2)C1 (centres undefined),–,–,–,–,–,·
O=C(CCC(=O)N1CCOc2ccc(Cl)cc21)NCCN1CCOCC1,–,–,–,–,–,·
SMILES,XBP1 UPR activ,Jurkat NFkB inh,697 NFkB inh,CRFBP-R2 block,UPR CHOP act,697 NFkB conf
COCCNC(=O)CSCc1nc(-c2ccc(SC)cc2)oc1C,–,–,84,–,–,72
COc1ccc2cc(-c3cc(C(=O)O)c4ccccc4n3)ccc2c1,–,–,–,–,–,–
COc1cccc(/C=N\NC(=O)c2sc(N)nc2C)c1OC,–,–,39,–,–,–
O=C1N/C(=C\c2ccc(O)cc2)C(O)=C1C=NCc1ccccc1,–,–,37,–,–,–
Cc1ccc(C(=O)/C=C/c2cn(CN3CCN(C)CC3)c3ccccc23)cc1,–,–,–,–,–,·
O=C(Nc1ccc(N2CCCC2)c(Cl)c1)c1cccnc1,–,–,–,–,–,·
CC(NC(=O)c1cccc(OC2CCN(C3CCN(C)CC3)CC2)c1)c1ccccc1 (centres undefined),–,–,–,–,–,·
CC(OC(=O)c1cccc(-n2cnnn2)c1)C(=O)Nc1ccc(F)cc1Cl (centres undefined),–,–,–,–,–,·
Cc1ccc(CNC(=O)C2CCC(=O)N(CC3CCCCC3)C2)o1 (centres undefined),–,–,–,–,–,·
COc1cc(NC(=S)NC(=O)c2ccco2)ccc1NC(=O)C(C)C,–,–,–,–,–,·
Cc1ccc(NC(=O)CCS(=O)(=O)c2ccc3c(c2)NC(=O)C(C)S3)nc1 (centres undefined),–,–,–,–,–,·
COc1ccc2c(c1OC)C(=O)OC2Nc1ccccn1 (centres undefined),–,–,35,–,–,–
N#Cc1c(-c2ccc(Br)cc2)cc(-c2cccnc2)nc1N,–,–,–,–,–,·
COc1ccc(Cl)cc1NC(=O)C/C(C)=N/NC(=O)c1ccccc1[N+](=O)[O-],–,–,–,–,–,·
O=C(CSc1nnc(-c2ccc(Br)cc2)o1)Nc1cccc2ccccc12,–,–,–,–,–,·
CNC(=O)COC(=O)c1ccccc1C(=O)c1ccc(Cl)c([N+](=O)[O-])c1,·,·,·,–,·,·
O=C(c1cccc(S(=O)(=O)N2CCOCC2)c1)N1CCCC1,–,–,36,–,–,–
COC(=O)c1ccc(NC(=O)N(c2ccccc2)c2ccccc2)cc1,–,–,–,–,–,·
O=C(Nc1cccc2cccnc12)c1ccc(Cl)cc1,–,–,–,–,–,·
CCCN1C(=O)/C(=C/c2c(N3CCNC(=O)C3CC(=O)OCC)nc3c(C)cccn3c2=O)SC1=S (centres undefined),–,–,37,–,–,36
CN(C)S(=O)(=O)c1ccc2c(c1)C(=NNC(N)=O)c1cc(S(=O)(=O)N(C)C)ccc1-2,–,–,–,–,–,·
CC(C)Cn1cc(C(=O)N2CCOCC2)c2c3ccccc3n(C)c2c1=O,–,–,–,–,–,·
CCC(C)N1C(=O)/C(=C/c2c(NCCCOC(C)C)nc3c(C)cccn3c2=O)SC1=S (centres undefined),–,–,38,–,–,34
COc1ccc2c(c1)S/C(=C\C(=O)c1ccncc1)N2C,–,–,–,–,–,·
Cc1cccc2c1cnn2C(=O)Nc1ccccc1Cl,–,–,–,–,–,·
CC(C)(C)c1ccccc1OCC(=O)NCCC(=O)O,–,–,–,–,–,·
CCn1c(=O)c2cc(C(=O)NC(C)C)sc2c2ccccc21,–,–,37,–,–,28
